Assay outcomes as filed in PubChem BioAssay.
MrgX1 allo act – positive allosteric modulators of MrgX1, primary screen, HEK293 cells, Fluo-4 calcium flux; Mas-related G-protein coupled receptor member X1 (Homo sapiens), Q96LB2; FDSS; hits give high values; B-score at 10 µM; actives 0.63% (n = 310,000); AID 588675, 2011;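 active means plate-corrected calcium response at least 3 library SD above typical, normal starting fluorescence, not activating the receptor alone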;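 further: compound read alongside a low EC10 to EC30 dose of BAM8-22 agonist; peak minus trough fluorescence over baseline measured at the second addition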
Target sequence (Q96LB2 whole entry, looked up): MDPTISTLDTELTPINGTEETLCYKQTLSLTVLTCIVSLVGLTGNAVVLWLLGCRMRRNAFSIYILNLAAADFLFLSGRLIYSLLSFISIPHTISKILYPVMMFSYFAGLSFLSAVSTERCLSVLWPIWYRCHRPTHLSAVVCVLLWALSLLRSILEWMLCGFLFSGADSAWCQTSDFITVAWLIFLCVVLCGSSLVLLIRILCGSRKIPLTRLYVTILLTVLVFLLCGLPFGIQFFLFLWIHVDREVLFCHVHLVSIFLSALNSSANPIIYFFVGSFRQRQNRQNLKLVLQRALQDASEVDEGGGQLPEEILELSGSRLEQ
MrgX1 ag – agonists of human MrgX1 receptor, primary screen, HEK293 cells, Fluo-4 calcium flux | Mas-related G-protein coupled receptor member X1 (Homo sapiens), Q96LB2 | Fluo-4 calcium fluorescence, agonist mode; hits give high values | B-score at 10 µM | actives 0.44% (n = 310,000);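 active means calcium response B-score plate-corrected fluorescence ratio at least 3 library SD, with starting fluorescence B-score inside 5 SD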
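Material: MrgX1-expressing HEK293 cells; input: 15,000 cells per well; doses: test compound given as first of three sequential additions; schedule: overnight plating before 1 h dye loading; technique: Fluo-4 NW calcium-flux fluorescence, kinetic read; evaluation: baseline-normalised fluorescence change ratio, B-scored; control set: plate-wise positive and negative controls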
RGS4 block – RGS4 inhibitors, primary screen, cell-based, HEK293 M3R inducible RGS4, calcium flux; Regulator of G-protein signaling 4 (Homo sapiens), P49798; Fluo-4 calcium flux; hits give high values; triggered by carbachol at its EC20; B-score at 10 µM; actives 0.45% (n = 310,000); AID 463165, 2010;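 active means B-score, a plate-corrected calcium signal, over three deviations above library mean, with baseline fluorescence within five deviations of library mean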;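 further: RGS4 expression induced by doxycycline in cells with stable M3 receptor; B-score is computed from the integrated fluorescence ratio over baseline after carbachol; higher B-score means a larger calcium signal and so more RGS4 inhibition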
Target sequence (P49798 whole entry, looked up): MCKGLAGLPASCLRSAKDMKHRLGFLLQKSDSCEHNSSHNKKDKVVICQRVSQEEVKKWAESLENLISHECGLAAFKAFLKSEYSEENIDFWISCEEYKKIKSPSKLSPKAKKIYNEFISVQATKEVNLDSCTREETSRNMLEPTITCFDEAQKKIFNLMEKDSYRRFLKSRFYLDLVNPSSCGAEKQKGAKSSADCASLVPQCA
RGS4 pot – RGS4 potentiators or activators, primary screen, cell-based, HEK293 M3R inducible RGS4, calcium flux. carbachol calcium flux Fluo4; hits give low values. B-score at 10 µM. actives 0.92% (n = 310,000). AID 463111, 2010;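 active means B-score of the integrated calcium signal more than 4 SD below the library mean, with starting fluorescence not abnormally high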;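 further: negative B-score means reduced calcium response which marks RGS4 activation or potentiation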
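Assay system: HEK293 FlpIn-TREx cells, stable M3R, doxycycline-inducible RGS4 / Probe or stimulus: carbachol, ECmax concentration / Times: overnight RGS4 induction, 30 min dye load 37 °C, 20 min compound RT / Signal: kinetic calcium fluorescence imaging with Fluo4-AM dye, 2 µM / Measure: Agonist-evoked peak-minus-minimum fluorescence over baseline, integrated ratio, B score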
MrgX1 antagonist – antagonists of human MrgX1 receptor, primary screen, HEK293 cells, Fluo-4 calcium flux. Mas-related G-protein coupled receptor member X1 (Homo sapiens), Q96LB2. actives 1.3% (n = 310,000). B-score at 10 µM. BAM8-22 antagonism; hits give low values;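 active means calcium-response B-score plate-corrected more than 3 library SD below zero, starting fluorescence within 5 deviations, no agonist response on first addition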;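 further: peak minus trough fluorescence over baseline after final BAM8-22 challenge near maximal dose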
RGS4 inh valid – enhanced carbachol calcium response, M3R/RGS4 cells, RGS4 inhibitor project, cell-based, validation screen, HEK293 M3R/RGS4, calcium flux | actives 65% (n = 1,700) | AID 492999, 2010 | carbachol calcium Fluo-4 fluorescence; carbachol added at its EC20; 0 = buffer wells, 100 = carbachol control | shares compounds with RGS4 block | calcium response, % at 10 µM;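 active means duplicate-averaged calcium response above the buffer-only control mean plus 5 SD of those controls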;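 further: integrated fluorescence ratio F max minus min over baseline F0; higher response in RGS4-induced cells means RGS4 inhibition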
RGS4 uninduced – carbachol calcium response in non-induced M3R cells, confirmation, counter-screen for RGS4 inhibitor project, cell-based, HEK293 M3R | actives 20% (n = 1,900) | shares compounds with RGS4 block | AID 493000, 2010 | activity (percent), % at 10 µM | carbachol calcium Fluo-4; submaximal (EC20) carbachol stimulus; buffer wells 0%, carbachol control wells 100%; call rule not given here;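 further: RGS4 induction absent so cells express M3R without RGS4; higher means more calcium signal and flags a non-specific hit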
M3R basal Ca ctr – second RGS4 inhibitor counter-screen in uninduced cells lacking carbachol; shares compounds with RGS4 block; HEK293 M3R/RGS4 non-induced, Fluo-4 calcium, no carbachol; normalised: buffer wells 0%, carbachol wells 100%; calcium response (agonist-mode artifact), % at 10 µM; actives 22% (n = 1,900);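 active means duplicate-averaged calcium rise in uninduced cells above buffer wells' mean plus 5 SD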
Of the large screens only hits and unclear results are named; the others gave an inactive call (follow-up assays come after a bar, where shown). The list is not random: actives were taken first. Their share in the collection is about 3.5%.

COc1ccc(C2=Nn3c(nnc3C3CCCCC3)SC2)cc1OC	RGS4 block 10.7 | RGS4 inh valid 21.5% | RGS4 uninduced 49.0% | M3R basal Ca ctr inactive
COc1cc(C2C(C#N)=C(N)N(c3cccnc3)C3=C2C(=O)CC(C)(C)C3)ccc1O (centres undefined)	none
CCOc1cccc(-c2c(C(=O)N/N=C/c3cccs3)nnn2-c2nonc2N)c1	RGS4 block 5.6 | RGS4 inh valid 30% | RGS4 uninduced inactive | M3R basal Ca ctr inactive
N#C/C(=C\c1ccc(Cl)c([N+](=O)[O-])c1)c1ccccn1	RGS4 block 9.01 | RGS4 inh valid 16.5% | RGS4 uninduced inactive | M3R basal Ca ctr inactive
Cc1cc(NC(=O)c2ccc([N+](=O)[O-])cc2)n(C)n1	none
CCCCNc1c(-c2ccc(-c3cccc(Cl)c3)cc2)nc2ccccn12	none
Cc1c(OCC(=O)N2C[C@H]3C[C@@H](C2)c2cccc(=O)n2C3)ccc2c3c(c(=O)oc12)CCC3	none
Cc1ccc(C)c(-c2cc(C(=O)Nc3sc(C)c(C)c3C(N)=O)c3ccccc3n2)c1	none | RGS4 uninduced inactive | M3R basal Ca ctr 7.0%
OCCN(CCO)c1ccc(C(c2ccccc2Cl)c2ccc(N(CCO)CCO)cc2Cl)c(Cl)c1	none | RGS4 inh valid inactive | RGS4 uninduced inactive | M3R basal Ca ctr 15.0%
CCOC(=O)c1c(NC(=O)c2cc(-c3ccc(O)cc3)on2)sc(C(C)=O)c1C	none
C/C(=N\N=C1\NC(=O)C(CC(=O)Nc2ccc(C)c(Cl)c2)S1)C(C)C (centres undefined)	none | RGS4 uninduced 30% | M3R basal Ca ctr inactive
O=C(O)C1=NOC(CNc2ncc(C(F)(F)F)cc2Cl)C1 (centres undefined)	RGS4 block 5 | RGS4 inh valid 5.0% | RGS4 uninduced 48% | M3R basal Ca ctr inactive
Cn1cc(CN2C[C@H]3CC[C@H]2C3)c(-c2ccccc2F)n1	none
Cc1nc(NC(=O)CSc2nc3cccnc3n2C2CCCCC2)sc1C	none | RGS4 uninduced inactive | M3R basal Ca ctr inactive
O=C1CN(C(=O)COC(=O)c2cc(S(=O)(=O)N3CCOCC3)ccc2Cl)c2ccccc2N1	none
O=C1c2[nH]nc(-c3ccccc3O)c2C(c2ccccc2)N1Cc1ccco1 (centres undefined)	RGS4 block 12 | RGS4 inh valid 6.0% | RGS4 uninduced inactive | M3R basal Ca ctr inactive
COc1ccccc1NC(=O)CC1C(=O)Nc2ccccc2N1C(=O)c1ccccc1 (centres undefined)	none
COc1ccc(C(=O)C[n+]2ccc(N(C)C)cc2)cc1	none
COc1ccc(CN2C(=O)/C(=C/c3ccncc3)SC2=S)cc1	RGS4 block 11 | RGS4 inh valid 25% | RGS4 uninduced inactive | M3R basal Ca ctr 22%
O=C(CC(Nc1ccc(F)cc1)c1ccccc1)c1ccccc1 (centres undefined)	none
COc1cc(NC(=O)CCc2c(C)[nH]c(=O)c(C#N)c2C)cc(OC)c1	none
O=c1[nH][nH]c(-c2ccccc2O)c1C(C[N+](=O)[O-])c1cccc(Cl)c1 (centres undefined)	none
CCOC(=O)CSc1nnc(CNC(=O)c2cccc(C)c2)n1C	none
Cc1ccccc1NC(=O)CSc1ccc(-c2ccc(-n3cccn3)cc2)nn1	none
Cc1ccc(C(C(=O)NCc2ccccc2)N(Cc2cccs2)C(=O)c2ccc3c(c2)OCCO3)cc1 (centres undefined)	none
CC(=O)Oc1ccc2ccccc2c1C(NC(=O)Cc1ccccc1)c1ccc(Cl)cc1 (centres undefined)	MrgX1 antagonist -5.92 | RGS4 uninduced inactive | M3R basal Ca ctr inactive
Nc1ccc(-c2nc3ccc([N+](=O)[O-])cc3[nH]2)cc1	none
CCOCCCNS(=O)(=O)c1ccc(NC(=O)N2c3ccccc3Sc3ccccc32)cc1	none
CCN1CCCC1CNC(=O)c1[nH]c2ccc(OC)cc2c1C (centres undefined)	none
CCC(C(=O)N1CCCC1)n1nc(C)c2c(C)n(-c3ccccc3)nc2c1=O (centres undefined)	none | RGS4 inh valid inactive | RGS4 uninduced inactive | M3R basal Ca ctr inactive
CCc1nnc(NC(=O)CSc2nccn2-c2cccc(C)c2)s1	none
CC1=CC(C)(C)N2C(=O)C3(C(C#N)=C(N)Oc4cc(O)ccc43)c3c(C)c(C)cc1c32 (centres undefined)	RGS4 block 5.94 | RGS4 inh valid 29.0% | RGS4 uninduced inactive | M3R basal Ca ctr inactive
N#C/C(=C/c1ccc([N+](=O)[O-])cc1)C(N)=O	RGS4 block 6.4 | RGS4 inh valid 36% | RGS4 uninduced 36% | M3R basal Ca ctr 15%
O=C(Nc1cccc(F)c1)/C(=C\c1cccnc1)NC(=O)c1ccco1	none
Cc1cc(C)c2nc(NNC(=O)c3ccc(S(=O)(=O)N4CCc5ccccc5C4)cc3)sc2c1	RGS4 block 6.49 | RGS4 inh valid 11.0% | RGS4 uninduced inactive | M3R basal Ca ctr inactive
O=C(Cn1nnc(-c2ccccc2)n1)NNC(=O)c1ccco1	none
Cc1ccccc1-n1c(SCC(=O)N/N=C/c2sccc2C)nc2ccccc2c1=O	RGS4 block 5.5 | RGS4 inh valid inactive | RGS4 uninduced inactive | M3R basal Ca ctr inactive
Cc1ccc2cc(CN(C(=O)c3ccco3)c3ccccc3C)c(=O)[nH]c2c1	none | RGS4 inh valid inactive | RGS4 uninduced inactive | M3R basal Ca ctr inactive
NC(=S)N/N=C/c1ccc(-n2nncc2-c2ccc(Cl)cc2)cc1	RGS4 block 39 | RGS4 inh valid 23% | RGS4 uninduced 64% | M3R basal Ca ctr inactive
CC(C)(C)c1cccc(/C=N/O)c1O	RGS4 block 10.5 | RGS4 inh valid 24.5% | RGS4 uninduced 44.5% | M3R basal Ca ctr inactive
OC(c1cc(C(F)(F)F)nc2c(Cl)cc(Cl)cc12)C1CCCCN1 (centres undefined)	RGS4 block 13.3 | RGS4 inh valid 24.5% | RGS4 uninduced inactive | M3R basal Ca ctr 13.5%
